Measured values collected from several papers.
Protocols differ between the studies behind these lines.
Medium: plasma

N#Cc1[nH]nnc1-c1cccc(OCc2cc(C(F)(F)F)ccc2C(F)(F)F)c1
Cmax (male Sprague-Dawley rat; oral, 10 mg/kg): 4820 ng/mL

COc1ccnc(CNC(=O)c2cn(Cc3ccc(Cn4ccccc4=O)cc3)nc2C(F)(F)F)c1F
Cmax (male Sprague-Dawley rat; oral, 10 mg/kg): 2490 ng/mL

CNCc1cc(-c2ccccc2F)n(S(=O)(=O)c2cccnc2)c1
Cmax (male Sprague-Dawley rat; oral, 10 mg/kg): 140 ng/mL

C=CC(=O)N1CC2CC(n3nc(-c4ccc(C(=O)Nc5ccccn5)cc4)c4c(N)ncnc43)CC2C1 (stereo not shown)
Cmax (male Wistar rat; oral, 300 mg/kg): 6140 ng/mL

COCc1nn(Cc2ccc(Cn3ccccc3=O)cc2)cc1C(=O)NCc1c(F)ccc(OC)c1F
Cmax (male Sprague-Dawley rat; oral, 10 mg/kg): 2890 ng/mL

CC[C@H](C)[C@H](NC(=O)[C@H](Cc1ccccc1)NC(=O)[C@H](CCC(=O)O)NC(=O)[C@H](CCCNC(=N)N)NC(=O)[C@H](C)NC(=O)[C@H](C)NC(=O)[C@H](CCC(N)=O)NC(=O)[C@H](CCC(=O)O)NC(=O)[C@H](CCC(=O)O)NC(=O)[C@H](CC(C)C)NC(=O)[C@H](Cc1ccc(O)cc1)NC(=O)[C@H](CO)NC(=O)[C@H](CO)NC(=O)[C@@H](NC(=O)[C@H](CC(=O)O)NC(=O)[C@H](CO)NC(=O)[C@@H](NC(=O)[C@H](Cc1ccccc1)NC(=O)[C@@H](NC(=O)CNC(=O)[C@H](CCC(=O)O)NC(=O)[C@H](C)NC(=O)CCc1c[nH]cn1)[C@@H](C)O)[C@@H](C)O)C(C)C)C(=O)N[C@@H](C)C(=O)N[C@@H](Cc1c[nH]c2ccccc12)C(=O)N[C@@H](CC(C)C)C(=O)N[C@H](C(=O)N[C@@H](CCCNC(=N)N)C(=O)NCC(=O)N[C@@H](CCCNC(=N)N)C(=O)N[C@@H](CCCCNC(=O)COCCOCCNC(=O)COCCOCCNC(=O)CC[C@H](NC(=O)CCCCCCCCCCCCCCCCC(=O)O)C(=O)O)C(=O)O)C(C)C
Cmax (rat; subcutaneous, 20 nmol/kg): 64.2 nM

C#Cc1cccc(Nc2ncnc3cc(OCCOC)c(OCCOC)cc23)c1
Cmax (male Sprague-Dawley rat; oral, 12 mg/kg, single dose): 1580 ng/mL

CCc1cc(C(=O)NC)c2nccc(N3CCc4c(cc(Cn5ccnc5)cc4-c4cn(C)nc4C(F)(F)F)C3=O)c2c1
Cmax (male Sprague-Dawley rat; oral, 50 mg/kg, single dose): 6170 ng/mL

N#Cc1[nH]nnc1-c1cc(Cl)cc(/C=C/c2cccc(C(F)(F)F)c2)c1
Cmax (male Sprague-Dawley rat; oral, 10 mg/kg): 2670 ng/mL

CNC(=O)c1c(C)oc2cc(Oc3ncnc4cc(OC)c(OC)cc34)ccc12
Cmax (Sprague-Dawley rat; oral, 1 mg/kg, single dose): 712 ng/mL

Cc1ccc(S(=O)(=O)n2cc3c4c2C(=O)C(NCc2ccc(Cl)cc2)=CC4=NCC3)cc1
Cmax (rat; intravenous, 5 mg/kg, single dose): 1240 ng/mL

COc1nc(-c2cc(C)c(N[C@@H](C)c3cc(F)cc(F)c3)nn2)ccc1-n1cnc(C)c1
Cmax (male Sprague-Dawley rat; oral, 5 mg/kg, single dose): 3240 ng/mL

CCOC(=O)[C@@]12C[C@@H]1[C@@H](n1ccc3c(NC)nc(C#Cc4ccc(Cl)s4)nc31)[C@H](O)[C@@H]2O
Cmax (male Sprague-Dawley rat; oral, 3 mg/kg): 67.1 ng/mL

COc1cc2c3c(n(CCCN4CCOCC4)c(=O)c2cc1OC)-c1cc2c(cc1C3=O)OCO2
Cmax (female Fischer 344 rat; intravenous, 12 mg/m², single dose): 301 ng/mL

N#Cc1ccc(Nc2nc(N)cc(Oc3c(F)cc(-c4ccc(C#N)cc4)cc3F)n2)cc1
Cmax (Sprague-Dawley rat; oral, 5 mg/kg): 15.4 ng/mL

CNCc1cc(-c2ccccc2F)n(S(=O)(=O)c2cccnc2)c1
Cmax (Sprague-Dawley rat; oral, 10 mg/kg): 245 ng/mL

CC(C)(C)C[C@H]1N[C@@H](C(=O)NCC[C@H](O)CO)[C@H](c2cccc(Cl)c2)[C@@]12C(=O)Nc1cc(Cl)c(F)cc12
Cmax (rat; oral, 25 mg/kg): 6400 nM

O=C(Nc1cc(F)c(F)c(F)c1)c1ccc(F)c(S(=O)(=O)NCc2cccc(B(O)O)c2)c1
Cmax (male Sprague-Dawley rat; oral, 20 mg/kg): 46.3 ng/mL

CCNC(=O)c1nc(-c2ccc3[nH]c(-c4nc(C)no4)cc3c2)c(C)[nH]1
Cmax (Sprague-Dawley rat; oral, 10 mg/kg, suspension): 2600 nM

COCCOC(=O)C1=C(C)NC(C)=C(C(=O)OC(C)C)C1c1cccc([N+](=O)[O-])c1 (stereo not shown)
Cmax (male Sprague-Dawley rat; oral, 12 mg/kg): 85 ng/mL

COCc1nn(Cc2ccc(Cn3ccccc3=O)cc2)cc1C(=O)NCc1nccc(OC)c1F
Cmax (male Sprague-Dawley rat; oral, 10 mg/kg): 1940 ng/mL

Cc1c(-c2ccccc2)cccc1N1C(=O)c2cc(CN[C@H](C(=O)O)C(C)O)c(OCc3cccc(C#N)c3)cc2C1=O (stereo partly shown)
Cmax (Sprague-Dawley rat; oral, 50 mg/kg): 26 ng/mL
